The structures appear in SMILES notation.

The target of assay [1] is Epidermal growth factor receptor (Homo sapiens, UniProt P00533). In words: Concentration required to inhibit phosphorylation of isolated human epidermal growth factor tyrosine kinase receptor by 50%.
For assay [2], the target named is T1, Platelet-derived growth factor receptor (Homo sapiens, UniProt P09619+P16234). The assay can be described thus: Inhibition of human PDGF receptor phosphorylation; 0.015-0.025. It counts as protein-complex assay. In a few lines:
(§1)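 PDGF receptor from NIH 3T3 cell lysates (cells made quiescent 24 h in 0.5% calf serum), stimulated with 10 ng/mL PDGF for 30 min at 4 °C and immunoprecipitated on Protein A beads. Each compound ran in at least two dose-response assays.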

For assay [3], the target named is T1, Platelet-derived growth factor receptor. In words: Inhibition of human PDGF receptor phosphorylation; 0.1-0.6. It counts as protein-complex assay. In a few lines: (§2)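 Receptor from quiescent NIH 3T3 cell lysates (24 h in 0.5% calf serum before lysis), stimulated with 10 ng/mL PDGF for 30 min at 4 °C, then immunoprecipitated with anti-PDGF receptor antibody on Protein A beads. Compound pre-incubated 10 min at 4 °C in 50 mM Tris, 10 mM MnCl2, pH 7.5. At least two dose-response assays per compound.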

For assay [4] the target is unchanged. The assay can be described thus: Inhibition of human PDGF receptor phosphorylation; 0.1-0.25. It counts as protein-complex assay. In a few lines:
as §1

Assay [5] has the same target. In words: Inhibition of isolated human PDGF receptor phosphorylation. It counts as protein-complex assay.
The target is the same in assay [6]. The assay can be described thus: Inhibition of human PDGF receptor phosphorylation; 0.05-0.07. The assay is classed as protein-complex assay. The method in brief: as §1
Assay [7] shares this target. The assay can be described thus: Inhibition of human PDGF receptor phosphorylation; 0.02-0.03. It counts as protein-complex assay. In a few lines: as §1
Assay [8] has the same target. In words: Inhibition of human PDGF receptor phosphorylation; 0.2-0.25. The assay is classed as protein-complex assay. In a few lines:
as §1

For assay [9] the target is unchanged. The assay can be described thus: Inhibition of human PDGF receptor phosphorylation; 0.001-0.005. The assay is classed as protein-complex assay. The method in brief:
as §1

Assay [10] has the same target. In words: Inhibition of human PDGF receptor phosphorylation; 0.04-0.08. It counts as protein-complex assay. The method in brief: as §1
Assay [11] shares this target. The assay can be described thus: Inhibition of human PDGF receptor phosphorylation; 0.1-0.8. It counts as protein-complex assay. In a few lines: as §1
The target is the same in assay [12]. In words: Inhibition of human PDGF receptor phosphorylation; 0.004-0.025. The assay is classed as protein-complex assay. The method in brief: as §1
For assay [13] the target is unchanged. In words: Inhibition of human PDGF receptor phosphorylation; 1-2. It counts as protein-complex assay. In a few lines: as §1
The target is the same in assay [14]. In words: Inhibition of human PDGF receptor phosphorylation; 2-8. The assay is classed as protein-complex assay. The method in brief:
as §1

For assay [15] the target is unchanged. The assay can be described thus: Inhibition of human PDGF receptor phosphorylation; 6-10. It counts as protein-complex assay.
The target is the same in assay [16]. In words: Inhibition of human PDGF receptor phosphorylation; 0.02-0.08. The assay is classed as protein-complex assay.
The target is the same in assay [17]. In words: Inhibition of human PDGF receptor phosphorylation; 0.1-0.2. The assay is classed as protein-complex assay. In a few lines:
as §1

Assay [18] has the same target. The assay can be described thus: Inhibition of human PDGF receptor phosphorylation; 0.07-0.15. It counts as protein-complex assay.
The target of assay [19] is cAMP-dependent protein kinase (PKA) (Homo sapiens, UniProt P22694+P17612+P22612). In words: Test for the inhibition of protein kinase A. The assay is classed as protein assay.
Assay [20] deals with T1, Platelet-derived growth factor receptor. The assay can be described thus: Inhibition of human PDGF receptor phosphorylation; 0.025-0.03. It counts as protein-complex assay. The method in brief: as §1
For assay [21] the target is unchanged. The assay can be described thus: Inhibition of human PDGF receptor phosphorylation; 2-10. It counts as protein-complex assay. The method in brief: as §1
Assay [22] has the same target. The assay can be described thus: Inhibition of human PDGF receptor phosphorylation; 0.03-0.1. The assay is classed as protein-complex assay. In a few lines:
as §2

Chain of Epidermal growth factor receptor (P00533 whole entry): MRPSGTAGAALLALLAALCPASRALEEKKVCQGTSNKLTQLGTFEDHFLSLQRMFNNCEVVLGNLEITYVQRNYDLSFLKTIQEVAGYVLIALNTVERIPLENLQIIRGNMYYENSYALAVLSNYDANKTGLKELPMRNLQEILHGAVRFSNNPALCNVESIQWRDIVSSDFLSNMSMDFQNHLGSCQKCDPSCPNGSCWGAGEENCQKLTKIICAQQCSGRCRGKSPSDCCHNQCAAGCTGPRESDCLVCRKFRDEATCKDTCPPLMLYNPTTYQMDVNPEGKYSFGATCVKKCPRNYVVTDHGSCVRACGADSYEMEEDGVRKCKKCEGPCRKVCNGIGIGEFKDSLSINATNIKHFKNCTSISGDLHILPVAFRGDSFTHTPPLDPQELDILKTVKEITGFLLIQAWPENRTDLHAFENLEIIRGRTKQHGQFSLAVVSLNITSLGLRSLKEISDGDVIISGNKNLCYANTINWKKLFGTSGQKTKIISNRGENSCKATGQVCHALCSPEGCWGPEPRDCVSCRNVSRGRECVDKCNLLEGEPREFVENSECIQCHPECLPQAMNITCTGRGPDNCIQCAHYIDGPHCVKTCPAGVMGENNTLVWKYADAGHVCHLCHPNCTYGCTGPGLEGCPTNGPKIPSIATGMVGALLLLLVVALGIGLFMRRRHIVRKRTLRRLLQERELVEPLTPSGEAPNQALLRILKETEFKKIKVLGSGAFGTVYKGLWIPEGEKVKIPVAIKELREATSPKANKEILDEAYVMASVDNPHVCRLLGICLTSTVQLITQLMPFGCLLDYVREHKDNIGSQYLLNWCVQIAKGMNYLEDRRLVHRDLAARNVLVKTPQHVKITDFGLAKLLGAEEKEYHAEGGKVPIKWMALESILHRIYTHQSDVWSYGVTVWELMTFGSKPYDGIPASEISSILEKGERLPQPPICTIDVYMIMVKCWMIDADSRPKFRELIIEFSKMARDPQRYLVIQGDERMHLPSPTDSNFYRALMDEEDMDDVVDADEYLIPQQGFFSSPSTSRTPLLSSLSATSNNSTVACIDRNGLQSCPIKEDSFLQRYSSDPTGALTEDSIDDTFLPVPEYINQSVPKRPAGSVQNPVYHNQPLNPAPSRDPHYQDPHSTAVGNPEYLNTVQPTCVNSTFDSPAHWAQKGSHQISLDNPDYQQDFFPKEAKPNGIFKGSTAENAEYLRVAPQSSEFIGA

For `COc1cc2cc(-c3cccc(F)c3)cnc2cc1OC`, the half-inhibitory concentration (IC50) (usually the concentration that inhibits the measured activity by half) in [1] is above 20 µM; in assay [2], 0.025 µM.

In the case of `COc1cc2cc(-c3c[nH]c4ccccc34)cnc2cc1OC`, the IC50 in [1] is above 20 µM; in assay [3] it was 0.6 µM.

Take `COc1ccc(-c2cnc3cc(OC)c(OC)cc3c2)s1`: the results for the IC50 in assay [1] and in assay [4] were above 20 µM and 0.25 µM, respectively.

Consider `COc1cc2cc(N)cnc2cc1OC`, for which the IC50 is above 50 µM in assay [5] and above 20 µM in [1].

For the compound `COc1ccc2ncc(-c3ccsc3)cc2c1`, the IC50 in [1] was above 20 µM; in [6], 0.07 µM.

Consider `COc1ccc2cc(-c3cccnc3)cnc2c1OC`, for which the IC50 is above 50 µM in assay [5] and above 25 µM in assay [1].

For the compound `COc1cc2cc(-c3ccc(O)cc3)cnc2cc1OC`, the values for the 50% inhibitory concentration (IC50) in assay [1] and in assay [7] were above 20 µM and 0.03 µM, respectively.

Regarding `Cc1ccc(C)c2ncc(-c3ccsc3)cc12`, the IC50 in [5] was above 50 µM; in assay [1], above 20 µM.

On to `c1ccc2ncc(-c3ccsc3)cc2c1`, for which the IC50 was 0.25 µM in assay [8] and above 20 µM in assay [1].

As for `Cc1cc(C)c2cc(-c3ccsc3)cnc2c1`, the IC50 was 0.005 µM in assay [9] and above 20 µM in assay [1].

For `COc1cc2cc(-c3cccs3)cnc2cc1OC`, the IC50 in assay [1] was above 20 µM; in assay [10], 0.08 µM.

For the compound `COc1cc2cc(-c3cccnc3)cnc2cc1OC`, the concentration for half-maximal inhibition (IC50) in [1] is above 25 µM; in [11], 0.8 µM.

Regarding `Fc1cccc2ncc(-c3ccsc3)cc12`, half-maximal inhibition in [5] (IC50) was put at 0.02 µM.

For the compound `COc1cc2cc(-c3sccc3Cl)cnc2cc1OC`, the 50% inhibitory concentration (IC50) was 1 µM in assay [5] and above 20 µM in assay [1].

With `Fc1ccc2cc(-c3ccsc3)cnc2c1`, the IC50 was above 20 µM in [1] and 0.025 µM in assay [12].

Regarding `COc1cc2cc(-c3ccc(OCc4ccccc4)cc3)cnc2cc1OC`, the results for the IC50 in assay [5] and in [1] were above 30 µM and above 20 µM, respectively.

Turning to `COc1cccc(-c2cnc3cc(OC)c(OC)cc3c2)c1`, the results for the IC50 in assay [1] and in assay [13] were above 20 µM and 2 µM, respectively.

Take `COc1cc2cc(O)cnc2cc1OC`: the values for the half-maximal inhibitory concentration (IC50) in [5] and in [1] were at least 20 µM and above 20 µM, respectively.

Take `c1ccc2ncc(-c3c[nH]c4ccccc34)cc2c1`: the IC50 is above 20 µM in assay [1] and 8 µM in assay [14].

In the case of `COc1cc2cc(-c3ccc4ccccc4c3)cnc2cc1OC`, the values for the IC50 in assay [5] and in assay [1] were at least 20 µM and above 20 µM, respectively.

In the case of `COc1cc2cc(-c3ccccc3OC)cnc2cc1OC`, the IC50 is 2 µM in assay [5] and above 20 µM in assay [1].

For `COc1ccc2cc(-c3c[nH]c4ccccc34)cnc2c1OC`, the IC50 was above 50 µM in assay [5] and above 20 µM in assay [1].

For `Oc1cc2cc(-c3cccnc3)cnc2cc1O`, the IC50 in assay [1] amounted to 0.5 µM; in assay [15], 10 µM.

On to `COc1cc2cc(NCc3ccccc3)cnc2cc1OC`, for which the values for the half-maximal inhibitory concentration (IC50) in assay [16] and in [1] were 0.08 µM and above 20 µM, respectively.

Regarding `C(=C\c1cnc2ccccc2c1)/c1ccccc1`, the IC50 in assay [17] was 0.2 µM; in assay [1], above 20 µM.

For `COc1cc2cc([N+](=O)[O-])cnc2cc1OC`, the 50% inhibitory concentration (IC50) is above 50 µM in [5] and above 20 µM in [1].

Consider `COc1cc2cc(-c3ccccc3)cnc2cc1OC`, for which the IC50 in assay [1] was above 20 µM; in assay [18], 0.15 µM.

Take `COc1cc(OC)c2cc(-c3ccsc3)cnc2c1`: the IC50 in assay [19] is above 200 µM; in [1], above 20 µM; in assay [20], 0.03 µM.

On to `COc1ccc(-c2cnc3cc(OC)c(OC)cc3c2)cc1OC`, for which the figures for the IC50 in assay [21] and in assay [1] were 10 µM and above 20 µM, respectively.

Regarding `COc1ccc(/C=C/c2cnc3cc(OC)c(OC)cc3c2)cc1`, the half-maximal inhibitory concentration (IC50) in assay [1] was above 20 µM; in assay [22], 0.1 µM.

Turning to `COc1cc2cc(-c3cc(OC)c(OC)c(OC)c3)cnc2cc1OC`, the results for the IC50 in assay [5] and in [1] were above 50 µM and above 20 µM, respectively.

(Values after ChEMBL document CHEMBL1127568, “A new series of PDGF receptor tyrosine kinase inhibitors: 3-substituted quinoline derivatives” (J Med Chem, 1994).)
